ABCB6 inh MLPCN: blocks the human ABCB6 transporter. Q9NP58. K562-ABCB6 porphyrin accumulation, flow cytometry, 1 h; active compounds read low. fluorescence ratio to DMSO, % at 10 µM. actives 0.19% (n = 360,000). AID 602162;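 active means fluorescence ratio to DMSO below 75%, the collection mean minus 3 SD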;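 further: signal is porphyrin accumulated inside mitochondria; 100% equals median channel fluorescence of DMSO control wells; lower ratio means ABCB6 inhibition with less porphyrin fluorescence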
CHT allo act: allosteric activators of human choline transporter CHT | Q9GZV3 | CHT-expressing cells, membrane potential dye, choline EC20; active compounds read high; LV-AA mutant CHT in HEK293 cells | B-score at 10 µM | actives 0.49% (n = 310,000);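 active means initial fluorescence not abnormally high and integrated response B-score, plate-corrected, over 3 SD above library mean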
Target sequence (Q9GZV3 whole entry, looked up): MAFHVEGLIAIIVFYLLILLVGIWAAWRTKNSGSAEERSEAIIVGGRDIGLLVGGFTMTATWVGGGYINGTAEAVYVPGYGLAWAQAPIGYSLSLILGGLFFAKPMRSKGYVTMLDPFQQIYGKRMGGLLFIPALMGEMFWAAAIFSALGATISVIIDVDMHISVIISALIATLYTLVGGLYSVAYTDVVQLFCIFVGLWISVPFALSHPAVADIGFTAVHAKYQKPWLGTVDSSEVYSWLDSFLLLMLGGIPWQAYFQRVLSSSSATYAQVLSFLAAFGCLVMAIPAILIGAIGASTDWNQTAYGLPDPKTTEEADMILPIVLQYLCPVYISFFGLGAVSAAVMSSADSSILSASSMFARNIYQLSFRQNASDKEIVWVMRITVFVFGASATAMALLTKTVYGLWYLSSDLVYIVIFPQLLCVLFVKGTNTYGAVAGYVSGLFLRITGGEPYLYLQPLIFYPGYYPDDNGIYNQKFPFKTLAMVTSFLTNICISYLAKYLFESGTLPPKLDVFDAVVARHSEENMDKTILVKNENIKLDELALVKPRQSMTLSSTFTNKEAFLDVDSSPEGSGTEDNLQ
TNAP inh hi DEA: blocks human TNAP under high phosphate acceptor concentration | inhibition, % at 20 µM | P05186 | purified TNAP, CDP-star luminescence, 1 M DEA | actives 0.03% (n = 200,000);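 active means over 50% inhibition of tissue-nonspecific alkaline phosphatase at 20 µM in the single-dose screen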;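 further: plate controls were DMSO wells for no effect and EDTA-quenched wells as full inhibition for full effect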
TNAP act hiacc: TNAP (human) activation, high acceptor | purified TNAP, CDP-star luminescence, 1 M DEA, 30 min; active compounds read high; 0 = EDTA background, 1 = DMSO-only activity | activation factor at 20 µM | 200,000 tested, under 10 active;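 active means activation factor at least 2 at 20 µM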
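Measured by: Luminescent substrate turnover signal | Test system: Human TNAP | Input: TNAP 1/800 final | Dosing: 20 µM single point | Schedule: 30 min, room temperature | Controls: EDTA wells as negative control, DMSO wells as positive control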
TNAP inh no acc: TNAP (human) inhibition, acceptor-free conditions. P05186. purified TNAP, CDP-star luminescence, 30 min. inhibition, % at 20 µM. actives 0.26% (n = 200,000);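 active means tissue-nonspecific alkaline phosphatase inhibition above about 50% at 20 µM in the single-dose screen, limit read from the data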;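 further: 0% = DMSO negative control and 100% = EDTA positive control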
CHT inh: inhibitors of human choline transporter CHT | B-score at 10 µM | AID 488975 | CHT-expressing cells, membrane potential dye, choline response; active compounds read low | actives 0.86% (n = 310,000);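 active means B-score over 3 SD under the library average, and starting fluorescence ratio not unusually high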;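 further: choline stimulus applied at its EC90 after an EC20 pre-addition; B-score computed on integrated fluorescence ratio after choline addition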
* marks the source's active call; other numbers are inactive results; i = inactive; · = no result given. Most compounds without a hit are left out; they make up all but 1.4% or so of the library.

SMILES	ABCB6 inh MLPCN	CHT allo act	TNAP inh hi DEA	TNAP act hiacc	TNAP inh no acc	CHT inh
O=C(c1ccco1)N1CCN(Cc2cn[nH]c2-c2ccc(F)cc2F)CC1	100	i	-6	1.1	78*	i
COc1cccc2c(SCC(=O)N/N=C/c3ccc(O)c(O)c3)cc(C)nc12	93	i	11	0.9	72*	i
CSc1nc2nc(C)c(C/C=C/c3ccccc3)c(=O)n2[nH]1	103	i	0	1	-6	i
Nc1c(C(=O)Nc2ccccc2)sc2nc(-c3cccnc3)ccc12	·	i	·	·	·	-4.9*
CCn1c2ccccc2c2n[nH]c(=S)nc21	104	i	·	·	·	i
Cc1ccccc1NC(=O)CC(O)(C(F)(F)F)C(F)(F)F	100	i	-7	1.1	-6	i
Cc1ccc(-c2nnc(Nc3ccc4c(c3)OCO4)c3ccccc23)cc1S(N)(=O)=O	99	i	17	0.8	79*	i
CCC(C)(C)NC(=O)c1ccc(S(=O)(=O)N2CCCCCC2)cc1	91	i	-5	1	-18	i
CCOC(=O)N1CCN(C(=O)CNC(=O)c2nn(-c3ccc(OC)c(Cl)c3)c(=O)c3ccccc23)CC1	94	i	·	·	·	i
Cc1nc(-c2ccc(Br)cc2)ccc1C(=O)O	105	i	-6	1.1	-12	i
CC1=NOC(=O)/C1=C/c1ccc(O)cc1	101	i	32	0.7	35	i
Nc1cc2c3c(cccc3c1)C(=O)N(CCN1CCCC1)C2=O	122	i	·	·	·	i
CCOc1ccccc1C(=O)N1CCN(c2cccc(Cl)c2)CC1	106	12*	-6	1.1	-14	i
COc1ccc(-c2cc(=O)c3cc(OC)ccc3o2)cc1	97	i	-5	1	-10	i
Cc1cccc(C)c1-c1ccc(CN2C(CC(C)C)C(=O)N(Cc3cn(CCO)nn3)CCS2(=O)=O)cc1 (configuration not stated)	101	·	·	·	·	·
O=C1CC(Cc2ccccc2)C(=O)N1CCCn1ccnc1 (configuration not stated)	·	i	4	1	2	i
COc1cc(C(CCN2CCCC(C)C2)c2c(OC)cc(OC)c3c2OC(=O)CC3c2ccc(N(C)C)cc2)cc(OC)c1OC (configuration not stated)	95	i	·	·	·	-5.1*
CCOC(=O)c1c(NC(=O)c2ccccc2)sc2c(O)c(CN(CC)CC)ccc12	69*	i	0	1	-9	i
CCc1nc2ccc(C(=O)N(C)C(C)C)cn2c1N(CCC(C)C)CCN(C)C	99	·	·	·	·	·
Cc1onc(-c2c(F)cccc2Cl)c1C(=O)Nc1nnc(C(F)(F)F)s1	103	i	·	·	·	-8.7*
CN(C)c1ccc(/C=C/c2ccc3ccccc3[n+]2C)cc1	494	i	57*	0.4	57*	i
CCCn1nc(C(=O)N2CCN(c3ccccn3)CC2)c2ccccc2c1=O	100	·	·	·	·	·
C[n+]1c2n(c3ccccc31)N=C(c1ccc(Br)cc1)CS2	94	i	-1	1	-38	i
C[C@@H]1CN([C@@H](C)CO)C(=O)CCCn2nncc2CO[C@H]1CN(C)S(C)(=O)=O	102	·	·	·	·	·
CC(=O)n1nc(-c2ccccc2)nc1NCc1ccc(N(C)C)cc1	101	i	-4	1	50*	i
CC1(C)CC(=O)C(CC(=O)Nc2cc(C(F)(F)F)ccc2Cl)C(=O)C1	164	i	35	0.6	52*	i
COc1ccc(/C=N/NC(=O)c2cc(C34CC5CC(CC(C5)C3)C4)[nH]n2)cc1OC	106	i	0	1	86*	i
O=C(OCC(=O)N1CCCC1=O)c1nc(Cl)c(Cl)c(Cl)c1Cl	102	i	·	·	·	-5*
CN(C)c1ccc(/C=C(/C(=O)c2ccc(Cl)cc2Cl)n2cncn2)cc1	115	i	55*	0.5	48	i

Source: PubChem BioAssay
